The term Ki denotes a measure of affinity in units of concentration, obtained from inhibition or displacement. A lower Ki goes with a stronger hold on the target.

The results in this text go back to ChEMBL document CHEMBL3351525, “Synthesis of tripeptides containing D-Trp substituted at the indole ring, assessment of opioid receptor binding and in vivo central antinociception” (J Med Chem, 2014).

Activity calls are given as the source filed them. Where a SMILES comes first, the peptide text is derived from it. [ ]: non-standard residue; d: D form. Bounds are passed on as bounds.

The target of one series is Mu-type opioid receptor (Homo sapiens, UniProt P35372). Description: Displacement of [3H]DAMGO from human mu opioid receptor expressed in HEK293 cells by scintillation counting. The series is classed as cell-based. Background: In a radioligand displacement assay an active substance lowers the binding of a labelled ligand.
Sequence of Mu-type opioid receptor (P35372 whole entry): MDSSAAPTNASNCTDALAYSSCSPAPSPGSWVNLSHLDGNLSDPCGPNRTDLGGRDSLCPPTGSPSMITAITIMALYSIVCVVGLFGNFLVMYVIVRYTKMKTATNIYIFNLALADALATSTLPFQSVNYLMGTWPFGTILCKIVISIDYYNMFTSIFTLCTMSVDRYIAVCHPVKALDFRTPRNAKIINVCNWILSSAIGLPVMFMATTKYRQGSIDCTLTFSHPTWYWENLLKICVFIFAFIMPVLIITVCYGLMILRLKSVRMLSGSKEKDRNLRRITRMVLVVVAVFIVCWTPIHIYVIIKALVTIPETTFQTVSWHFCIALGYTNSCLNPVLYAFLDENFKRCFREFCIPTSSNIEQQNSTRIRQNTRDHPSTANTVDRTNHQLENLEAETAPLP
Series [1] deals with Delta-type opioid receptor (Homo sapiens, UniProt P41143). Kind of series: Displacement of [3H]diprenorphine from human delta opioid receptor expressed in HEK293 cells by scintillation counting. The series is classed as cell-based.
Sequence of Delta-type opioid receptor (P41143 whole entry): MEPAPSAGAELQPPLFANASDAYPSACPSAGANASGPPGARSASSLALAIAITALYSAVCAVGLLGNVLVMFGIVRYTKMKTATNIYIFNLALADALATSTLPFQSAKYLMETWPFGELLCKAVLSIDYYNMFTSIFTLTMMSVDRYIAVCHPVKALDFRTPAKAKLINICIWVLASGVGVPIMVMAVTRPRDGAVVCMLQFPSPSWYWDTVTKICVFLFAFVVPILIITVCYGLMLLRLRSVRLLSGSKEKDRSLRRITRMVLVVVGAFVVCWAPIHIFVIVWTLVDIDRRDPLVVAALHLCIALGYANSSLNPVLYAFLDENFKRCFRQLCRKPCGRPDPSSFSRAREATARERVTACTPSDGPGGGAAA
For series [2], the target named is Kappa-type opioid receptor (Homo sapiens, UniProt P41145). Description: Displacement of [3H]U69593 from human kappa opioid receptor expressed in HEK293 cells by scintillation counting. The series is classed as cell-based.
Sequence of Kappa-type opioid receptor (P41145 whole entry): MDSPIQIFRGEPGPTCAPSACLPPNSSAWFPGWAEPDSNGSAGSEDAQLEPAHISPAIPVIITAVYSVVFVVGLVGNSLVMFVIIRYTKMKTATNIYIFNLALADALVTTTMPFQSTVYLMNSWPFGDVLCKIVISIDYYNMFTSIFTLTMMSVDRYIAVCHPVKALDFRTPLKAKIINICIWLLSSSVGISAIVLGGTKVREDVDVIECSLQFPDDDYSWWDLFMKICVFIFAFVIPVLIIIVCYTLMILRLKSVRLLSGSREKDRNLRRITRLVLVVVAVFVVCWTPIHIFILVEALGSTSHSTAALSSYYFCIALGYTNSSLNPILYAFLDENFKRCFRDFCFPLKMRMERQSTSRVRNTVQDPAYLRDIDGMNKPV
The subject of series [3] is Mus musculus. Description: Antinociceptive activity in CD-1 mouse assessed as increase in tail-flick latency period at 20 mg/kg, ip at 15 mins by tail flick test. The series is classed as functional. As to conditions: for MPE: route intraperitoneal. On the technique in general: Thermal pain tests record how soon the animal reacts.
Series [4] concerns Mus musculus. Description: Antinociceptive activity in CD-1 mouse assessed as increase in tail-flick latency period at 20 mg/kg, ip at 30 mins by tail flick test. The series is classed as functional. As to conditions: for MPE: route intraperitoneal.
The subject of series [5] is Mus musculus. Kind of series: Toxicity in icv dosed CD-1 mouse assessed as locomotor activity. The series is classed as organism-based. As to conditions: in vivo, icv_or_intrathecal.
The test system of series [6] is Mus musculus. Kind of series: Toxicity in icv dosed CD-1 mouse assessed as circling behavior. The series is classed as organism-based. As to conditions: in vivo, icv_or_intrathecal.
Series [7] relates to Mus musculus. Kind of series: Toxicity in icv dosed CD-1 mouse assessed as straub tail. The series is classed as organism-based. As to conditions: in vivo, icv_or_intrathecal.
Series [8] deals with Mus musculus. Description: Toxicity in icv dosed CD-1 mouse assessed as grooming. The series is classed as organism-based. As to conditions: in vivo, icv_or_intrathecal.
A short description of series [9]: Stability in mouse serum assessed as drug degradation after 3 hrs incubation. The series is classed as ADME. As to conditions: read-out: Drug degradation. The procedure, abridged: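 Peptide incubated in mouse serum for 3 h; degradation assessed.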
The subject of series [10] is Mus musculus. Description: Antinociceptive activity in CD-1 mouse assessed as increase in tail-flick latency period at 40 mg/kg, ip at 30 mins by tail flick test. The series is classed as functional. As to conditions: route intraperitoneal.
Series [11] deals with Mus musculus. Description: Antinociceptive activity in ip dosed CD-1 mouse assessed as increase in tail-flick latency period at 30 mins by tail flick test. The series is classed as functional, organism-based. In outline:
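Tail immersed in 52 ± 0.5 °C water; withdrawal latency measured. Pre-treatment control latency recorded; mice not flicking within 5 s excluded. Vehicle or peptide given ip at 10, 20 or 40 mg/kg. Latency read at 5, 15, 30, 45 and 60 min post-dose, 10 s cutoff. Response expressed as % maximal possible effect (MPE%).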

Series [12] has as its system Mus musculus. Kind of series: Antinociceptive activity in icv dosed CD-1 mouse assessed as increase in tail-flick latency period at 10 mins by tail flick test. The series is classed as functional, organism-based. In outline:
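Hot-water (52 ± 0.5 °C) tail-immersion test after icv injection at 2.5, 5 or 10 μg/mouse, compared with vehicle. Withdrawal latency measured with a 10 s cutoff. Response expressed as % maximal possible effect (MPE%).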

In series [13] the test system is Mus musculus. Kind of series: Antinociceptive activity in CD-1 mouse assessed as increase in tail-flick latency period at 2.5 microg, icv at 10 mins by tail flick test. The series is classed as functional.
For series [14], the system named is Mus musculus. Description: Antinociceptive activity in CD-1 mouse assessed as increase in tail-flick latency period at 5 microg, icv at 10 mins by tail flick test. The series is classed as functional.
Series [15] relates to Mus musculus. Kind of series: Antinociceptive activity in CD-1 mouse assessed as increase in tail-flick latency period at 10 microg, icv at 10 mins by tail flick test. The series is classed as functional.

`O=C1CNC(=O)[C@H](Cc2ccccc2)NC(=O)[C@@H](Cc2c[nH]c3ccccc23)NC(=O)CNC(=O)[C@H](Cc2ccc(O)cc2)N1`: the inhibition constant Ki on Mu-type opioid receptor is 3.6 nM; in series [1] it was 24 nM; in [2], above 100000 nM. For the same compound, the MPE is 22% with Mus musculus [3] and 32% with Mus musculus [4]. The Activity result in the series on Mus musculus [5], in the series on Mus musculus [6], with Mus musculus [7] and in the series on Mus musculus [8] was “Non-toxic” in each case. Further, the metabolised at 3 h in series [9] was below 10%.

Compound `CC(=O)N[C@H](Cc1c[nH]c2cc(Cl)ccc12)C(=O)N[C@@H](Cc1ccccc1)C(=O)NCC(N)=O` displayed a Ki at Mu-type opioid receptor above 100000 nM.

In the case of `CC(=O)N[C@H](Cc1c[nH]c2ccc([N+](=O)[O-])cc12)C(=O)N[C@@H](Cc1ccccc1)C(=O)NCC(N)=O`, the Ki at Mu-type opioid receptor was 51.9 nM; in series [1], above 100000 nM; in series [2] it was above 100000 nM. Further, the MPE in the series on Mus musculus [10] was 48%. Further, the Activity result is “Dose-dependent effect” in the series on Mus musculus [11]; “Dose-dependent effect” in the series with Mus musculus [12]; 25% with Mus musculus [13]; 49% in the series with Mus musculus [14]; 47% in the series with Mus musculus [15]; “Non-toxic” with Mus musculus [5]. Besides, the Activity entry in the series on Mus musculus [6], in the series with Mus musculus [7] and in the series on Mus musculus [8] was “Non-toxic” throughout. Also, the metabolised at 3 h in series [9] came out at 7%.

Turning to `CC(=O)N[C@H](Cc1c[nH]c2cc(F)ccc12)C(=O)N[C@@H](Cc1ccccc1)C(=O)NCC(N)=O`, at Mu-type opioid receptor, affinity was put at a Ki of 5.7 nM.

For `CC(=O)N[C@H](Cc1c[nH]c2ccccc12)C(=O)N[C@@H](Cc1ccccc1)C(=O)NCC(N)=O` (Ac-[dW]-Phe-Gly-NH2), the MPE in the series on Mus musculus [3] is given as 19%; with Mus musculus [4] it was 37%. Further, the Activity entry in the series on Mus musculus [5], in the series with Mus musculus [6], in the series on Mus musculus [7] and in the series with Mus musculus [8] was “Non-toxic” each time.

The compound `CC(=O)N[C@H](Cc1c[nH]c2ccc(Cl)cc12)C(=O)N[C@@H](Cc1ccccc1)C(=O)NCC(N)=O` gave a Ki at Mu-type opioid receptor of 20.8 nM.

In the case of `CC(=O)N[C@H](Cc1c[nH]c2ccc(F)cc12)C(=O)N[C@@H](Cc1ccccc1)C(=O)NCC(N)=O`, the Ki at Mu-type opioid receptor was above 100000 nM.

In the case of `CC(=O)N[C@H](Cc1c(C)[nH]c2ccc(Cl)cc12)C(=O)N[C@@H](Cc1ccccc1)C(=O)NCC(N)=O`, on Mu-type opioid receptor, the Ki was above 100000 nM.

As for `CC(=O)N[C@H](Cc1c[nH]c2ccc(Br)cc12)C(=O)N[C@@H](Cc1ccccc1)C(=O)NCC(N)=O`, the figures for the Ki (on Mu-type opioid receptor; in series [1]; in [2]) were 114 nM, above 100000 nM and above 100000 nM, respectively.

Take `CC(=O)N[C@H](Cc1c[nH]c2ccc(C)cc12)C(=O)N[C@@H](Cc1ccccc1)C(=O)NCC(N)=O`: the Ki on Mu-type opioid receptor was 426 nM; in [1], above 100000 nM; in series [2], above 100000 nM.

As for `CC(=O)N[C@H](Cc1c(C)[nH]c2c(Br)cccc12)C(=O)N[C@@H](Cc1ccccc1)C(=O)NCC(N)=O`, the Ki on Mu-type opioid receptor was 4.03 nM; in [1] it was above 100000 nM; in [2], above 100000 nM. Moreover, the values for the MPE with Mus musculus [3] and in the series with Mus musculus [4] were 33% and 32%, respectively. Besides, the Activity entry in the series with Mus musculus [5], with Mus musculus [6], in the series on Mus musculus [7] and with Mus musculus [8] was “Non-toxic” in each case.

`CC(=O)N[C@H](Cc1c[nH]c2c(C)cccc12)C(=O)N[C@@H](Cc1ccccc1)C(=O)NCC(N)=O` registered an inhibition constant Ki on Mu-type opioid receptor above 100000 nM.

On to `CC(=O)N[C@H](Cc1c[nH]c2ccccc12)C(=O)N[C@@H](Cc1ccccc1)C(N)=O` (Ac-[dW]-Phe-NH2), for which the outcome in the series on Mus musculus [3] and in the series on Mus musculus [4] was inactive. The Activity result in the series with Mus musculus [5], in the series with Mus musculus [6], in the series with Mus musculus [7] and in the series on Mus musculus [8] was “Non-toxic” in each case.

Take `CC(=O)N[C@H](Cc1c[nH]c2c(Br)cccc12)C(=O)N[C@@H](Cc1ccccc1)C(=O)NCC(N)=O`: the results for the Ki (at Mu-type opioid receptor; in series [1]; in series [2]) were 190 nM, above 100000 nM and above 100000 nM, respectively.

For `CC(=O)N[C@H](Cc1c(C)[nH]c2ccccc12)C(=O)N[C@@H](Cc1ccccc1)C(=O)NCC(N)=O`, the Ki was 314 nM at Mu-type opioid receptor, above 100000 nM in series [1] and above 100000 nM in series [2].
